HIV Env fusion: inhibitors of HIV-1 Env-driven cell-cell fusion, primary screen, HeLa-JRFL effector, CEM21 target cells, luciferase | hit rate 1.1% among 360,000 | AID 651610, 2012 | inhibition, % at 12.3 µM;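 active = mean replicate inhibition score of at least 50 and every replicate individually at or above 50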
Cneo AK release: Cryptococcus neoformans cell lysis inducers, primary screen, AK release luminescence, single concentration. hit rate 0.2% among 360,000. lysis activity, % at 15 µM. AID 651654, 2012. C. neoformans lysis, adenylate kinase release luminescence, 4 h; normalised: neutral wells 0, clomiphene wells 100;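 active = mean lysis activity across replicates of at least 80%, whatever share of replicates individually reach that level; inactive = mean lysis activity below 80%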
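Assay system: C. neoformans cells. Amount: yeast cell density of 5 × 10^6 cells/mL. Technique: AK luminescence. Buffer or medium: YPD. Times: static 4 h at 37 °C with compound, 1 h detection. Dosing: single-point compound dose. Read-out: lysis from increased AK signal.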
miR-122 sensor: miR-122 Renilla sensor signal increase in Huh7, primary screen, miR-122 inhibitor project, cell-based, single point, plate reader. AID 602342, 2012. activation (reporter increase), % at 12.5 µM. hit rate 0.3% among 340,000. Huh7 miR-122 Renilla luciferase sensor, 48 h; neutral wells = 0, positive control = 100;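 active = mean replicate activation score at least 90 and every replicate individually at or above 90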;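 note: higher luciferase means less miR-122 activity so hits act as miR-122 inhibitors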
Rtt109 HAT inh: inhibitors of C. albicans Rtt109/Vps75 HAT, primary screen, biochemical, ThioGlo CoA-SH fluorescence, plate reader. purified Rtt109/Vps75, 4 h. inhibition, % at 34.9 µM. hit rate 0.16% among 330,000;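 active = inhibition of at least 50% in every replicate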
Target sequence (Q5AAJ8 whole entry, looked up): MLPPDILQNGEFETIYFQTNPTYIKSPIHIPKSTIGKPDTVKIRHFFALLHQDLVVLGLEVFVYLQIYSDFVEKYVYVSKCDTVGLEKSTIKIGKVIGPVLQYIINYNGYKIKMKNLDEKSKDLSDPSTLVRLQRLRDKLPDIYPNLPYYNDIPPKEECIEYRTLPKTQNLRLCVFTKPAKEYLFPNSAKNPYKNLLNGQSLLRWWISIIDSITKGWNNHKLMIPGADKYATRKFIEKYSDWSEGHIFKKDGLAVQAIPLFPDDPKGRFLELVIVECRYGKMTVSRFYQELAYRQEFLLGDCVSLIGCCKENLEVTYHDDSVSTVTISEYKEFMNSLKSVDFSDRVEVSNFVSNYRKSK
GSIS activator: GLuc luminescence reporter in INS-1E cells, primary screen for activators of glucose-dependent secretion of insulin; INS-1E GLuc reporter insulin secretion, 2-3 h; activation, % at 16.6 µM; hit rate 0.61% among 370,000;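 active = lowest replicate activation of at least 40%, so every replicate reaches that level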
dFosB activator: activators of delta FosB homodimer, primary screen, biochemical, fluorescence polarization, TAMRA-CDK5 oligo, single point; activation, % at 25 µM; purified delta FosB; percent of positive-control signal above neutral wells; Protein FosB (Mus musculus), P13346; AID 493131, 2011; hit rate 0.99% among 340,000;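 active = mean activation above about 17%, with every replicate also reaching it, limit read from the data, passing the limit was not always enough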
A number is an active result; 0 = inactive; - = no result shown; [ ] = dose if it differs, or a comment. Hits are enriched below; roughly 2.4% of the tested compounds scored in any of these assays.

SMILES	HIV Env fusion	Cneo AK release	miR-122 sensor	Rtt109 HAT inh	GSIS activator	dFosB activator
Cc1nc2ccccc2c(=O)n1/N=C/c1ccc(N(C)C)cc1	0	0	0	0	67	0
COc1ccc(NS(=O)(=O)c2cccc(C(=O)NNC(=O)c3cc(C)oc3C)c2)cc1	0	-	-	0	0	0
CC(C(=O)NC(C)(C)C)n1c(C(c2ccccc2)c2ccccc2)nc2ccccc21 (stereo not given)	87.0	-	-	-	0	-
COc1ccccc1NC(=O)Nc1ccc2c(c1)C(=O)N(C)C[C@H](OC)[C@H](C)CN(C)[C@H](C)CO2	0	-	-	-	0	-
COC(=O)c1c(C)[nH]c(C(=O)/C=C/c2ccccc2)c1C	-	-	-	0	56	0
CC=Cc1ccc2n(c1=O)C[C@H]1[C@H](CO)[C@@H](C(=O)N3CCc4ccccc4C3)[C@@H]2N1Cc1ccncc1 (mixture of isomers)	-	0	0	-	0	-
CCOC(=O)[C@]12CCC=C1N(Cc1ccc3c(c1)OCO3)C(=O)[C@H](CC(=O)NCC13CC4CC(CC(C4)C1)C3)C2	77.3	-	-	-	0	-
COc1ccc(S(=O)(=O)N2CC[C@@H]3[C@H]2c2cc(-c4ccc(C#N)cc4)ccc2N[C@@H]3CO)cc1	-	0	0	-	0	-
COc1ccc(NC(=O)N[C@H]2CC[C@H](CCn3cc(C4(O)CCCC4)nn3)O[C@H]2CO)cc1	0	0	-	-	0	-
CN(C)CCCN(C(=O)CCOc1ccccc1)c1nc2ccc(F)cc2s1	0	0	-	0	45	0
c1ccc(-c2nnc(-c3ccccc3)nn2)cc1	0	0	0	-	0	-
Cc1nc(NCc2ccco2)c2c(C)c(C)sc2n1	0	0	129.2	0	-	0
COc1ccc(S(=O)(=O)Nc2ccc3c(c2)CC(=O)N([C@H](C)CO)C[C@@H](C)[C@H](CN(C)Cc2ccc(Cl)c(Cl)c2)O3)cc1	0	0	0	-	0	-
NC(=O)COC(=O)/C=C/c1ccc(S(=O)(=O)N2CCCCCC2)cc1	0	-	-	0	0	0
C[C@H]1CN([C@@H](C)CO)C(=O)c2cc(C#CC3CC3)cnc2O[C@@H]1CN(C)S(=O)(=O)c1cccc(F)c1	0	0	0	-	0	-
CC(OC(=O)CCN1C(=O)C2CC=CCC2C1=O)C(=O)Nc1cccc(Cl)c1 (stereo not given)	0	-	-	0	63	0
C[C@H](CO)N1C[C@H](C)[C@H](CN(C)C(=O)C2CCCCC2)OCCCC[C@H](C)Oc2ccc(NC(=O)Nc3ccccc3)cc2C1=O	60[16.7 µM]	0	0	-	0	-
O=C(CN1CCOCC1)N1CC(=O)N2[C@H](C1)[C@H](c1ccc(-c3cccc(F)c3)cc1)[C@@H]2CO	-	-	-	-	0	-
CCC(C(=O)NC(C)(C)C)n1c(C(c2ccccc2)c2ccccc2)nc2ccccc21 (stereo not given)	86.0	-	-	-	0	-
C[C@H](CO)N1C[C@H](C)[C@@H](CN(C)C(=O)CC2CC2)Oc2cc(C#CC3CC3)ccc2S1(=O)=O	0	0	0	-	0	-
c1ccc(Cn2nnc3c(N4CCc5ccccc54)ncnc32)cc1	0	0	0	0	86.2	0
COc1ccccc1NC(=O)N[C@@H]1CC[C@@H](CCn2cc(-c3ccccc3OC)nn2)O[C@@H]1CO	0	0	-	-	0	-
CO[C@@H]1CC[C@@H]2CCOc3c(C#N)cccc3C(=O)N(C)C[C@H](c3ccccc3)CC(=O)N(C)C[C@@H]1O2	0	83	-	-	0	-
C[C@H](CO)N1C[C@H](C)[C@H](CN(C)CC2CC2)Oc2ncc(C#CC3(O)CCCC3)cc2C1=O	-	-	-	-	0	-
COc1cc2nc(SCc3ccc(Cl)cc3Cl)n(Cc3cccs3)c(=N)c2cc1OC	0	0	0	0	-	0

Bioassay records as filed in PubChem.
